The values below come from publication PMC2882023 (The Journal of neuroscience : the official journal of the …, 2010).

The conditions of data set [1]: ref Wu et al. 2004; cited from earlier work.
Data set [2] deals with pERK-positive cells in L6 spinal cord. Description: spinal ERK activation. The data set is classed as in vivo, Sprague-Dawley rats. To be noted: 300 nmol, i.t., 10 min before 1% acetic acid intravesically; n = 4. The essentials:
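Separate experiment in urethane-anaesthetised bladder-cannulated female rats: ≥1 h post-cannulation, i.t. test compound (300 nmol) or 5% DMSO; 10 min later, 700 μl 1% acetic acid intravesically for 2 min (sham: vehicle, no acid, 12 min). Perfusion-fixed (4% paraformaldehyde/picric acid); 20 μm L6 cryosections. Anti-phospho-p44/42 (Thr202/Tyr204) staining with tyramide amplification and FITC. Four rats/group, three sections each, blind counting; one-way ANOVA/Tukey.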

For data set [3], the system named is other P2X receptors. Description: calcium flux selectivity over other P2X receptors. To be noted: up to a concentration of 10 μM. The data set is classed as cell-based. In outline: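 Off-target P2X subtypes were tested in Fluo-3-loaded CHOK1 cells (recombinant human P2X1, human P2X4, rat P2X5 or human P2X7) and 1321N1 astrocytoma cells (cloned human P2X2). Intracellular calcium flux was evoked by αβmeATP or ATP, at a level varied by subtype, with test compound present. pIC50 was derived with n = 3 per receptor.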
(Calcium flux is commonly read through the fluorescence of an indicator in the cells.)

Data set [4] deals with T1, hP2X2/3 (Homo sapiens, UniProt P56373+Q9UBL9).
T1 sequence (Q9UBL9 1-471): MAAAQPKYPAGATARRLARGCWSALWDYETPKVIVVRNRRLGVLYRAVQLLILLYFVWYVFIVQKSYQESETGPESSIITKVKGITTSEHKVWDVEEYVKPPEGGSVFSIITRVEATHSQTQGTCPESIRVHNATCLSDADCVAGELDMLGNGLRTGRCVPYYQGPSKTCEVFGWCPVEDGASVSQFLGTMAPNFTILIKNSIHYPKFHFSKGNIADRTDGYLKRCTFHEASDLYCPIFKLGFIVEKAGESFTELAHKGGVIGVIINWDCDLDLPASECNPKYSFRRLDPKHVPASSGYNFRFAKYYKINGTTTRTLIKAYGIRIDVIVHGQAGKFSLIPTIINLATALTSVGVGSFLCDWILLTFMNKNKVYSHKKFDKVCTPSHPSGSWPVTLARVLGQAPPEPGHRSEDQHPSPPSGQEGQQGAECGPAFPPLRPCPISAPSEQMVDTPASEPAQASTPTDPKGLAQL
T1 sequence (P56373 1-397): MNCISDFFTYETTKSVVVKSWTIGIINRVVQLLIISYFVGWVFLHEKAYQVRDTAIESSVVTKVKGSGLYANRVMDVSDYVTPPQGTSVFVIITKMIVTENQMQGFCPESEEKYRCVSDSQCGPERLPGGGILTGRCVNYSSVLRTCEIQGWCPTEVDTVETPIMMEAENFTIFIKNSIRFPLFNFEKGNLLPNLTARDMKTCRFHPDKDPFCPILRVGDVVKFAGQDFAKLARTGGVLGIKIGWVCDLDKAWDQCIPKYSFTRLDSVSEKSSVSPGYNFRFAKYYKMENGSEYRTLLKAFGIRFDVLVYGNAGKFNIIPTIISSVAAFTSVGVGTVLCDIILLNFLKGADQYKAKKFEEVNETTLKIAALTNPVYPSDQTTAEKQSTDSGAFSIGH
It counts as cell-based. To be noted: αβmeATP or ATP-evoked calcium flux, 1321N1 cells, n = 15. In outline:
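Cytosolic calcium flux was read in Fluo-3-loaded 1321N1 astrocytoma cells transfected with cloned human P2X2/3 receptors. Flux was evoked by αβmeATP or ATP, at an agonist level set per receptor subtype, with test compound present. Inhibition was expressed as pIC50 ± SEM from 15 determinations.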

For data set [5], the system named is micturition reflex contractions. The data set is classed as in vivo, Sprague-Dawley rats. To be noted: i.t.; for intercontraction interval (ICI): anaesthetized rats, mean ± SEM; for intercontraction interval (ICI), extent of prolongation over the dose range: across the doses tested. The essentials: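 Urethane-anaesthetised (1.2 g/kg i.p.) adult female rats, 200–280 g, with an intrathecal catheter tip at L1 placed ≥1 d earlier. Ureters and urethral orifice ligated. Bladder saline-infused at 100 μl/min to micturition threshold, then 3–5 μl/min. After ≥10 min stable baseline, vehicle (saline or 5% DMSO/saline), then escalating i.t. doses (10 μl + 10 μl saline flush, ≥8 min apart). ICI from intravesical pressure; n = 5–15; repeated-measures ANOVA/Bonferroni.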

For data set [6], the system named is 75 receptors, channels, enzymes, and transporters. Put plainly: Cerep screen of 75 receptors, channels, enzymes and transporters. The data set is classed as binding. To be noted: 10 μM, 75 targets.
Data set [7] has as its system more than 100 kinases. Put plainly: Ambit kinase screen. The data set is classed as binding. To be noted: 10 μM.
In data set [8] the test system is P2X3. To be noted: ref Gever et al., 2006; Carter et al., 2009; cited from earlier work.
Data set [9] relates to P2X2/3. To be noted: ref Gever et al., 2006; Carter et al., 2009; cited from earlier work.
Data set [10] deals with P2X1. To be noted: ref Gever et al., 2006; Carter et al., 2009; cited from earlier work.

Structures are written as SMILES. Counter-ions that a name gives are not always drawn. Like-named read-outs stand apart in the source and are kept apart here.

Take `O=C(O)c1cc(C(=O)O)c(C(=O)N(Cc2cccc(Oc3ccccc3)c2)[C@H]2CCCc3ccccc32)cc1C(=O)O` [A-317491]: the CNS permeability result in data set [1] was “negligible CNS permeability”.

On to `C#Cc1cc(Oc2cnc(N)nc2N)c(C(C)C)cc1OC` [AF-792], for which the “number of pERK-positive cells in L6 spinal cord segment” value in data set [2] amounted to 43.0 ± 9.6 cells/ section. In data set [3], the “inhibition at other P2X receptors” value is given as “no inhibition”. Further, in data set [4], the “pIC50 ± SEM” value is 7.94 ± 0.08. Also, the “intercontraction interval (ICI)” value in data set [5] (100 nmol) is 8.00 ± 1.67 min; in data set [5] (300 nmol), 9.33 ± 2.50 min. In addition, the “inhibition of radioligand binding or function” value in data set [6] and in data set [7] was “little or no inhibition” in each case.

For the compound `Cc1nc(N=Nc2ccc(S(=O)(=O)O)cc2S(=O)(=O)O)c(COP(=O)(O)O)c(C=O)c1O` [PPADs, pyridoxal-phosphate-6-azophenyl-2′,4′,-disulphonic acid], the pIC50 (in general, the IC50 on a negative log10 scale, so that one unit is a factor of ten) at P2X3 in data set [8] is recorded as 6. Also, the “intercontraction interval (ICI)” value in data set [5] (10 nmol) worked out at 3.50 ± 1.15 min. Besides, in data set [5], the “intercontraction interval (ICI), extent of prolongation over the dose range” value is reported as “more than 2 min”. Besides, the “pIC50 at P2X2/3” value in data set [9] was 6.

For `Nc1ncnc2c1ncn2[C@@H]1O[C@H](COP(=O)(O)OP(=O)(O)OP(=O)(O)O)[C@H]2OC3(O[C@H]21)C([N+](=O)[O-])=CC(=[N+]([O-])[O-])C=C3[N+](=O)[O-]` (some centres unmarked) [TNP-ATP, 2′,3′-O-(2,4,6-trinitrophenyl) adenosine 5′-triphosphate monolithium trisodium salt], in data set [10], the “pIC50 at P2X1” value was 8.22. Also, the “pIC50 at P2X3” value in data set [8] was 9. Besides, the figures for the “intercontraction interval (ICI)” value in data set [5] (1 nmol) and in data set [5] (10 nmol) were 4.64 ± 1.30 min and 4.28 ± 1.21 min, respectively. In [9], the “pIC50 at P2X2/3” value is listed as 8.4.

For `Nc1ncnc2c1ncn2[C@@H]1O[C@H](COP(=O)(O)CP(=O)(O)OP(=O)(O)O)[C@@H](O)[C@H]1O` [αβmeATP, α,β-methylene-ATP], in [5] (1 nmol), the “intercontraction interval (ICI)” value came to 8.45 ± 2.48 min. Also, in data set [5], the “lowest significant dose for prolonging the ICI” value stood at 1 nmol and the “intercontraction interval (ICI), extent of prolongation over the dose range” value is recorded as “up to 10 min”.
